According to ChEMBL document CHEMBL4480400, “Development of an N-Acyl Amino Acid That Selectively Inhibits the Glycine Transporter 2 To Produce Analgesia in a Rat Model of Chronic Pain” (J Med Chem, 2019):
Activity calls are given as the source filed them.

What was measured:
[1] = target: T1, Sodium- and chloride-dependent glycine transporter 2 (Homo sapiens, UniProt Q9Y345); assay: Reversible non-competitive inhibition of human GlyT2a expressed in Xenopus laevis oocytes by two-electrode voltage clamp electrophysiology; type: cell-based
T1 sequence (Q9Y345 whole entry): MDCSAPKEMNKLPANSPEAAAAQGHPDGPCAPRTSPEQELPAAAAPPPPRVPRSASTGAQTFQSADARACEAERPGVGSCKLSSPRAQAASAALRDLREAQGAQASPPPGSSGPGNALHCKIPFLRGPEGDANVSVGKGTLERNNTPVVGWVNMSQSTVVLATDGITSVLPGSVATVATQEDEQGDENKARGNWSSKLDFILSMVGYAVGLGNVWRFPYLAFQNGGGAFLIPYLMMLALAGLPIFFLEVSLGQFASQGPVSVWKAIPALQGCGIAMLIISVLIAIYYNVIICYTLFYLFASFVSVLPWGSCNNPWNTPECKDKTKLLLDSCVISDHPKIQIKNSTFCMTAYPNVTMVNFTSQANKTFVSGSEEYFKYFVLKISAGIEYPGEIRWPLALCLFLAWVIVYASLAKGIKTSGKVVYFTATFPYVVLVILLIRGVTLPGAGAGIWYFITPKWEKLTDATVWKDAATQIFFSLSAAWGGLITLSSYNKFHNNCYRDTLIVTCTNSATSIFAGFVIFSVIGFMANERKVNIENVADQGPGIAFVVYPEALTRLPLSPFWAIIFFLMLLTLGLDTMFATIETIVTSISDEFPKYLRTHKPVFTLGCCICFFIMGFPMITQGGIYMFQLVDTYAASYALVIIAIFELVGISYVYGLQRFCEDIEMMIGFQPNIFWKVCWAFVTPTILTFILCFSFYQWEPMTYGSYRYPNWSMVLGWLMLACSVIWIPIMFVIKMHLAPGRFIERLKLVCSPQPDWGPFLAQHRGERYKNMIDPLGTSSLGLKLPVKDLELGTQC
In short: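 Xenopus laevis stage V-VI oocytes injected with 4.6 ng GlyT2 cRNA, kept 2-5 days at 16-18 °C in ND96 (pH 7.55). Two-electrode voltage clamp at -60 mV. Glycine concentration responses recorded without inhibitor, then after 2 min pre-application of inhibitor (10 nM, 30 nM or 1 μM) in ND96. Currents normalised per cell to Imax at 300 μM glycine without inhibitor; EC50 and Imax compared by ANOVA.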

[2] = target: T2, Sodium- and chloride-dependent glycine transporter 2 (Homo sapiens) (UniProt Q9Y345); assay: Inhibition of recombinant human GlyT2a expressed in Xenopus laevis oocytes assessed as reduction in channel current by two-electrode voltage clamp electrophysiology relative to control; type: cell-based
T2 sequence (whole entry): T1 sequence (Q9Y345 whole entry)

Rattus norvegicus = assay: Analgesic activity in Sprague-Dawley rat model of neuropathic pain assessed as reduction in allodynia at 30 mg/kg, ip administered as single dose measured after 90 mins post injection; type: functional, organism-based
In short: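 Male Sprague-Dawley rats were tested 14 days after nerve-constriction surgery. Mechanical paw withdrawal threshold was measured with von Frey filaments (0.4–15.1 g) by the up-down method, bounded at 0.2 and 15 g. Rats got a single ip injection with vehicle of 1% DMSO, 10% Solutol HS15 in 0.9% saline. Testing ran at 15–360 min post-injection with Bonferroni comparisons against vehicle.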

[3] = Toxicity in Sprague-Dawley rat model of neuropathic pain assessed as induction of abdominal pain rat 30 mg/kg, ip administered as single dose measured up to 60 mins post injection; type: organism-based; details: in vivo, 1 h
In short: (§1)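 Male Sprague-Dawley rats underwent chronic nerve constriction surgery, and neuropathic pain developed over 14 days. Rats were housed in groups of 4 and acclimatised to test chambers. Single ip injection of drug or vehicle (1% DMSO, 10% Solutol HS15 in 0.9% saline). Adverse behaviours were scored over the post-injection period alongside von Frey testing, with vehicle as comparison.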

[4] = Toxicity in Sprague-Dawley rat model of neuropathic pain assessed as induction of writhing behaviour rat 30 mg/kg, ip administered as single dose measured up to 60 mins post injection; type: organism-based; details: in vivo, 1 h; in short: as §1
[5] = Toxicity in Sprague-Dawley rat model of neuropathic pain assessed as induction of recumbent behaviour rat 30 mg/kg, ip administered as single dose measured up to 60 mins post injection; type: organism-based; details: in vivo, 1 h; in short: as §1
[6] = target: T2, Sodium- and chloride-dependent glycine transporter 2 (Homo sapiens); assay: Slow reversible inhibition of recombinant human GlyT2a expressed in Xenopus laevis oocytes assessed as recovery of transport current at IC50 followed by compound wash out followed by glycine re-application at 5 mins intervals throughout wash time course and measured after 30 mins by two-electrode voltage clamp electrophysiology; type: cell-based; design: scale not given: the % may be the effect or the level left
[7] = Drug degradation in human liver microsomes at 1 uM measured over 60 mins by LC-MS/MS analysis; type: ADME, Microsome; details: read-out: Drug degradation
In short: (§2)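 Human or rat liver microsomes (0.4 mg/mL protein final) in 0.1 M phosphate buffer pH 7.4 with 1 μM compound at 37°C. Reaction started with an NADPH-regenerating system plus MgCl2. Samples were quenched with ice-cold acetonitrile at time points over 60 min. Remaining parent was measured by LC-MS, and the first-order depletion rate constant came from an exponential decay fit.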

[8] = Degradation half life in rat liver microsomes at 1 uM by LC-MS/MS analysis; type: ADME, Microsome; in short: as §2
[9] = Degradation half life in rat plasma at 1000 ng/ml by LC-MS/MS analysis; type: ADME, cell-free
In short: (§3)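 Pooled human plasma (3 donors) or pooled male Sprague-Dawley rat plasma, thawed at 37°C. Spiked to a nominal 1000 ng/mL final (0.2% DMSO, 0.4% acetonitrile final) and incubated at 37°C. Aliquots were snap-frozen at time points over 4 h (n=3 per time point). Quantified by LC-MS against a same-species blank-plasma calibration with a leucine enkephalin internal standard.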

[10] = Drug degradation in human plasma at 1000 ng/ml measured over 240 mins by LC-MS/MS analysis; type: ADME, cell-free; details: read-out: Drug degradation; in short: as §3
[11] = target: T2, Sodium- and chloride-dependent glycine transporter 2 (Homo sapiens); assay: Inhibition of recombinant human GlyT2a expressed in Xenopus laevis oocytes assessed as reduction in channel current at 30 nM by two-electrode voltage clamp electrophysiology; type: cell-based
In short: (§4)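 GlyT2-expressing oocytes under two-electrode voltage clamp at -60 mV. Glycine concentration responses were run first without inhibitor, then after 2 min pre-application of inhibitor (10 nM, 30 nM or 1 μM) in ND96, followed by increasing glycine. Plateau currents were normalised to each cell's Imax at 300 μM glycine without inhibitor. ANOVA was applied to EC50 and Imax.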

[12] = target: T2, Sodium- and chloride-dependent glycine transporter 2 (Homo sapiens); assay: Inhibition of recombinant human GlyT2a expressed in Xenopus laevis oocytes assessed as reduction in channel current at 10 nM by two-electrode voltage clamp electrophysiology; type: cell-based; in short: as §4
[13] = target: T3, Sodium- and chloride-dependent glycine transporter 1 (Homo sapiens) (UniProt P48067); assay: Inhibition of recombinant human GlyT1b expressed in Xenopus laevis oocytes assessed as reduction in [3H]glycine uptake at 0.1 to 1 uM pretreated for 2 mins followed by [3H]glycine addition and measured after 30 mins by scintillation counting method; type: cell-based
T3 sequence (whole entry): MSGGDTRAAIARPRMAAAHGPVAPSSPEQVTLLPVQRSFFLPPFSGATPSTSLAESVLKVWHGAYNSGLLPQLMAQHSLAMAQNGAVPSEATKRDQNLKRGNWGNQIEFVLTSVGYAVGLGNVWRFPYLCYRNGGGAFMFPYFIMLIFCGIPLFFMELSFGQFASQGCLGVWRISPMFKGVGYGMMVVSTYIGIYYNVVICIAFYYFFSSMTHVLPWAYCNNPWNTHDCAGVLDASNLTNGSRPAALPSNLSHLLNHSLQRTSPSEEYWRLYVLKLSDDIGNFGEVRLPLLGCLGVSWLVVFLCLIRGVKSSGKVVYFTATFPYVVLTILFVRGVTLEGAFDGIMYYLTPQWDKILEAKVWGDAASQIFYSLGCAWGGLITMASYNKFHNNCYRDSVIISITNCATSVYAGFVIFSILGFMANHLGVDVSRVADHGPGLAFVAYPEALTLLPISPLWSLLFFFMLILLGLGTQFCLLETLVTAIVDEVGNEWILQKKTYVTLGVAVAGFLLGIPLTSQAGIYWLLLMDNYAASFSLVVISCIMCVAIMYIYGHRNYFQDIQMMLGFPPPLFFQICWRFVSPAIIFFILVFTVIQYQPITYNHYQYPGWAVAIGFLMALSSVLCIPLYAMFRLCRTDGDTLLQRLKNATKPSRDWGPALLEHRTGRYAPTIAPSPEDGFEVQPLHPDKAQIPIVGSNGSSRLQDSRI

[14] = target: T4, Sodium- and chloride-dependent glycine transporter 1 (Homo sapiens, UniProt P48067); assay: Inhibition of recombinant human GlyT1b expressed in Xenopus laevis oocytes assessed as reduction in channel current by two-electrode voltage clamp electrophysiology; type: cell-based
T4 sequence (P48067 whole entry): T3 sequence (whole entry)

[15] = target: T1, Sodium- and chloride-dependent glycine transporter 2; assay: Inhibition of recombinant human GlyT2a expressed in Xenopus laevis oocytes assessed as reduction in channel current by two-electrode voltage clamp electrophysiology; type: cell-based
[16] = target: T2, Sodium- and chloride-dependent glycine transporter 2 (Homo sapiens); assay: Inhibition of recombinant human GlyT2a expressed in Xenopus laevis oocytes assessed as reduction in channel current at 1 uM by two-electrode voltage clamp electrophysiology; type: cell-based; in short: as §4
GlyT2 (Homo sapiens) = assay: Inhibition of recombinant human GlyT2a expressed in expressed in Xenopus laevis oocytes assessed as reduction in [3H]glycine uptake at 0.1 to 1 uM pretreated for 2 mins followed by [3H]glycine addition and measured after 30 mins by scintillation counting method
[17] = Degradation half life in human plasma at 1000 ng/ml by LC-MS/MS analysis; type: ADME, cell-free; in short: as §3

CCCCC/C=C\C/C=C\C/C=C\C/C=C\CCCC(=O)NCCCC(=O)O [ARACHIDONOYL GABA]
IC50 [1]: 12000 nM

CCCCCCCCCCCCCCCC(=O)O[C@H](CC(=O)[O-])C[N+](C)(C)C
IC50 [1]: 600 nM

COc1cc(C(=O)NCC2(N(C)C)CCCC2)cc(OC)c1OCc1ccccc1
Imax [2]: 93% | Activity (Rattus norvegicus): Active | Activity [3]: Toxic | Activity [4]: Toxic | Activity [5]: Toxic | Activity [6]: 35%

CCCCCCCC/C=C\CCCCCCCC(=O)N[C@@H](CCCCN)C(=O)O.Cl
metabolised at 1 h, 1 µM [7]: < 15% | t1/2 [8]: 0.9 h | t1/2 [9]: 1.43 h | metabolised at 4 h, 1000 ng/ml [10]: < 15% | Imax [11]: 62.4% | Imax [12]: 82.8% | inhibition [13]: inactive | IC50 [14]: > 3000 nM | IC50 [15]: 25.5 nM | Imax [2]: 86.8% | Imax [16]: 30.2% | inhibition (GlyT2 (Homo sapiens)): Active

CCCCC/C=C\C/C=C\C/C=C\C/C=C\CCCC(=O)N[C@@H](C)C(=O)O
IC50 [1]: 9000 nM

CCCCCCCC/C=C\CCCCCCCC(=O)NCC(=O)O [OLEOYL GLYCINE]
t1/2 [9]: 0.45 h | metabolised at 4 h, 1000 ng/ml [10]: < 15% | t1/2 [17]: > 17.03 h | IC50 [14]: > 30000 nM | IC50 [15]: 500 nM | Imax [2]: 66.8% | IC50 [1]: 500 nM

CCCCC/C=C\C/C=C\C/C=C\C/C=C\CCCC(=O)NCC(=O)O [ARACHIDONOYL GLYCINE]
IC50 [1]: 9000 nM

CCCCCCCC/C=C\CCCCCCCC(=O)N[C@H](CCSC)C(=O)O
IC50 [14]: > 3000 nM | IC50 [15]: 259 nM | Imax [2]: 68.6%

CCCCCCCC/C=C\CCCCCCCC(=O)N[C@H](CCCNC(=N)N)C(=O)O
IC50 [14]: > 3000 nM | IC50 [15]: 69.2 nM | Imax [2]: 70.9%

CCCCCCCC/C=C\CCCCCCCC(=O)N[C@H](C)C(=O)O
IC50 [14]: > 30000 nM | IC50 [15]: 2330 nM | Imax [2]: 81.7%

CCCCCCCC/C=C\CCCCCCCC(=O)N[C@@H](CO)C(=O)O
IC50 [14]: > 3000 nM | IC50 [15]: 496 nM | Imax [2]: 73.1%

CCCCCCCC/C=C\CCCCCCCC(=O)NCCCCCN
IC50 [14]: > 3000 nM | IC50 [15]: 560 nM | Imax [2]: 86.7%

CCCCCCCC/C=C\CCCCCCCC(=O)N[C@H](Cc1cnc[nH]1)C(=O)O
IC50 [14]: > 3000 nM | IC50 [15]: 313 nM | Imax [2]: 82.1%

CCCCCCCC/C=C\CCCCCCCC(=O)N[C@H](CCC(=O)O)C(=O)O
IC50 [14]: > 10000 nM | IC50 [15]: 3750 nM | Imax [2]: 91.6%

CCCCCCCC/C=C\CCCCCCCC(=O)N[C@@H](CCC(=O)O)C(=O)O
IC50 [14]: > 10000 nM | IC50 [15]: 4350 nM | Imax [2]: 100%

CCCCCCCC/C=C\CCCCCCCC(=O)N[C@@H](CN)C(=O)O
IC50 [14]: > 3000 nM | IC50 [15]: 182 nM | Imax [2]: 58.2%

CCCCCCCC/C=C\CCCCCCCC(=O)O[C@H](CC(=O)[O-])C[N+](C)(C)C
IC50 [1]: 340 nM
